Screening results as filed in PubChem BioAssay.
ARFGAP1 inhibitor: rat ARFGAP1 inhibition | Q62848 | Arfgap1-stimulated ARF1 GTP hydrolysis, GDP FP detection | inhibition, % at 16.5 µM | 0.26% of 360,000 active | AID 651572;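 active means inhibition above a per-plate limit, mean inhibition of low control wells plus 3 SD, cut at about 25% in these data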;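 further: 0% = DMSO wells with enzyme and 100% = wells lacking Arfgap1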
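Material – truncated rat Arfgap1 GAP domain · Buffer or medium – HEPES-based buffer, pH 7.5 · Reagent – human ARF1(Δ1-17)-GTP substrate · Dosing – 16.5 µM single point, 1.26% DMSO · Schedule – GTP hydrolysis reaction 2 h at 25 °C · Technique – GDP detection by fluorescence polarization · Benchmarks – No-Arfgap1 wells (100%) versus DMSO full-reaction wells (0%) · Repeats – single replicate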
FGF22 binding: FGF22 (human) thermal shift binding; Q9HCT0; recombinant FGF22 thermal shift, SYPRO orange fluorescence; percent of sucrose octasulfate shift, DMSO zero; activity (Tm shift, normalised), % at 9.99 µM; 1.5% of 340,000 active;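 active means mean Tm shift, scaled 0 neutral to 100 positive control, at about 1.3% or above, every replicate too, limit read from the data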
Target sequence (Q9HCT0 whole entry, looked up): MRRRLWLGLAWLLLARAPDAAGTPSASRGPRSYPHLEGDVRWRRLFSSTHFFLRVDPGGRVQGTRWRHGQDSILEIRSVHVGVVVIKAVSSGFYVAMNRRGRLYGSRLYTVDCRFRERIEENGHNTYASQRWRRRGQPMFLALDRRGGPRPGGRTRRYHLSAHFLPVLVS
Efflux pump mplx: antifungal efflux pump inhibition, Nile Red retention. inhibition, % at 10 µM. S. cerevisiae Candida pump triplex. 0.44% of 330,000 active. AID 485275;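 active means plate passing quality check with inhibition over a set limit, or well fluorescence over plate mean plus 4 SD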;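 further: Nile Red retained in pooled yeast measured as flow cytometry median fluorescence; 0% = buffer negative control and 100% = Enniatin B positive control; higher means more Nile Red kept so more efflux inhibition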
Rtt109 HAT inh: C. albicans Rtt109 histone acetyltransferase inhibition; AID 540336; Q5AAJ8; inhibition, % at 34.9 µM; 0.16% of 330,000 active; purified Rtt109/Vps75, ThioGlo CoA-SH fluorescence, 4 h;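 active means inhibition of at least 50% in every replicate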
ASAP1 inh: inhibitors of human ASAP1 ArfGAP activity; AID 624377; inhibition, % at 16.5 µM; Q9ULH1; ASAP1-stimulated ARF1 GTP hydrolysis, GDP FP detection; 0.19% of 360,000 active; in the data active means inhibition above about 25%;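 further: 0% = vehicle with enzyme and substrate and 100% = no enzyme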
Target sequence (Q9ULH1 325-724 limits assumed): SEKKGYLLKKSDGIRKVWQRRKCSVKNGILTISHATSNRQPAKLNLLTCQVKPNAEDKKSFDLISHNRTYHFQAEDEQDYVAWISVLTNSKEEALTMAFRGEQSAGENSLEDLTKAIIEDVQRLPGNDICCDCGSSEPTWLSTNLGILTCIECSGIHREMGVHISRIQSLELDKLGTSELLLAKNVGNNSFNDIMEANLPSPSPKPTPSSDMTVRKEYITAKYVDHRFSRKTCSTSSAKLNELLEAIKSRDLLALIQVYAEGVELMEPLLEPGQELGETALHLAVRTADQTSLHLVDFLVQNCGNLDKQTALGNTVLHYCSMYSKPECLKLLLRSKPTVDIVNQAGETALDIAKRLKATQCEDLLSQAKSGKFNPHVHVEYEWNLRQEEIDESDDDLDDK
* hit, by the source's call. Most compounds without a hit are left out; they make up all but 1.9% or so of the library.

O=C(c1cc(=O)c2ccccc2o1)N1CCN(c2ccccc2F)CC1 was read as ARFGAP1 inhibitor -9.1, FGF22 binding 0.1, Efflux pump mplx -0.1, Rtt109 HAT inh -3.5 and ASAP1 inh 7.1.
For CN(C)C(CNC(=O)c1cccc(S(=O)(=O)Nc2ccccc2Cl)c1)c1ccco1 (configuration not stated) the results were ARFGAP1 inhibitor -1.0, FGF22 binding -0.1, Efflux pump mplx 0.0, Rtt109 HAT inh -1.4 and ASAP1 inh 7.5.
Oc1ccc2sc(-c3ccccc3O)c(-c3ccc(OCCN4CCCCC4)cc3)c2c1 was read as ARFGAP1 inhibitor 6.8, FGF22 binding -0.7 and ASAP1 inh 20.1.
Screening CCCCC(=O)Nc1nc2ccc3nc(C)sc3c2s1 returned ARFGAP1 inhibitor -1.0, FGF22 binding -0.4, Efflux pump mplx -0.2, Rtt109 HAT inh -3.4 and ASAP1 inh 15.9.
For CCOc1ccccc1C1C2CCCCC2(O)CCN1C(=O)c1cccs1 (configuration not stated) the results were ARFGAP1 inhibitor -2.2, Efflux pump mplx -0.4, Rtt109 HAT inh -13.1 and ASAP1 inh -5.0.
Screening O=C(O)C[C@@H]1C[C@H]2c3cc(NC(=O)c4ccc5c(c4)OCO5)ccc3O[C@H]2[C@H](CO)O1 returned FGF22 binding -0.7.
For O=C(CN1CCN(S(=O)(=O)c2ccccc2[N+](=O)[O-])CC1)NC(=O)NCc1ccco1 the results were ARFGAP1 inhibitor 5.0, FGF22 binding 42.9*, Efflux pump mplx -0.1, Rtt109 HAT inh 2.6 and ASAP1 inh -10.4.
Screening CCCCCNCC(=O)Nc1cc(C(F)(F)F)ccc1OCCOC returned ARFGAP1 inhibitor 4.7, FGF22 binding 43.9*, Efflux pump mplx 0.2, Rtt109 HAT inh 9.2 and ASAP1 inh -8.0.
COc1ccc(-c2nc(CN3CCN(Cc4cccc(F)c4)CC3)c(C)o2)cc1 was read as ARFGAP1 inhibitor -5.2, FGF22 binding -0.3, Efflux pump mplx 0.0, Rtt109 HAT inh 2.5 and ASAP1 inh -2.2.
For CC1OC(CC(=O)O)CC2=C1C(=O)c1c(O)cccc1C2=O (configuration not stated) the results were ARFGAP1 inhibitor -17.6, FGF22 binding -0.2, Rtt109 HAT inh -2.4 and ASAP1 inh 47.0*.
`O=C(c1cc(NC(=O)C23CC4CC(CC(C4)C2)C3)cc(NC(=O)C23CC4CC(CC(C4)C2)C3)c1)N1CCCCC1` gave Efflux pump mplx 1.1*.
Screening O=C(N/N=C\c1ccccc1OCc1ccccc1)c1ccco1 returned ARFGAP1 inhibitor -0.3, FGF22 binding 43.1*, Efflux pump mplx 0.1 and ASAP1 inh 2.8.
`Cc1ccc(-n2cc(-c3ccccc3)c3c(N4CCOCC4)ncnc32)cc1` gave ARFGAP1 inhibitor -1.9, FGF22 binding 42.9*, Rtt109 HAT inh -6.8 and ASAP1 inh -9.7.
Screening CCC(C)NS(=O)(=O)c1ccc(NC(=O)C2CCCO2)cc1 (configuration not stated) returned ARFGAP1 inhibitor -4.6, FGF22 binding 43.2*, Efflux pump mplx 0.1, Rtt109 HAT inh 0.7 and ASAP1 inh -4.1.
`CC(C)CC#Cc1cnc2c(c1)C(=O)N([C@@H](C)CO)C[C@H](C)[C@H](CN(C)Cc1ccccn1)O2` gave FGF22 binding 0.0.
`O=C(COc1ccc(C(=S)N2CCOCC2)cc1)Nc1ccccc1C(F)(F)F` gave ARFGAP1 inhibitor 6.9, FGF22 binding 43.8*, Efflux pump mplx 0.1, Rtt109 HAT inh 8.1 and ASAP1 inh 1.3.
`COc1ccc(CNC(=S)Nc2ccc(F)c(Cl)c2)cc1` gave ARFGAP1 inhibitor 5.7, FGF22 binding 1.7*, Efflux pump mplx 0.0, Rtt109 HAT inh 2.0 and ASAP1 inh -1.3.
Screening O=C1CSC(c2ccccc2)N1Nc1nc(N2CCOCC2)nc(N2CCOCC2)n1 (configuration not stated) returned ARFGAP1 inhibitor -0.8, FGF22 binding 43.4*, Efflux pump mplx -0.2, Rtt109 HAT inh 9.9 and ASAP1 inh -14.6.
O=C(NCCCn1ccnc1)c1ccc(Cl)cc1[N+](=O)[O-] was read as ARFGAP1 inhibitor -6.3, FGF22 binding 43.4*, Efflux pump mplx 0.1, Rtt109 HAT inh -5.3 and ASAP1 inh -4.3.
`O=C1C2C3C=CC(CO)(O3)C2C(=O)N1c1ccc(-c2ccccc2)cc1` (configuration not stated) gave Efflux pump mplx 1.7*.
Cc1cc(=O)[nH]c(SC(C(=O)O)c2ccccc2)n1 (configuration not stated) was read as ARFGAP1 inhibitor -5.0, Efflux pump mplx -0.1, Rtt109 HAT inh -1.7 and ASAP1 inh 3.0.
For Cc1ccc(S(=O)(=O)N2CCCC(C(=O)NC3CCCC3)C2)cc1 (configuration not stated) the results were ARFGAP1 inhibitor 8.7, FGF22 binding -0.3, Efflux pump mplx -0.2, Rtt109 HAT inh -0.1 and ASAP1 inh -1.4.
CC(=O)N1CCCN(Cc2cn(-c3ccc(C)cc3)nc2-c2ccc(F)cc2)CC1 was read as ARFGAP1 inhibitor 8.9, FGF22 binding 43.0*, Efflux pump mplx -0.1, Rtt109 HAT inh 0.6 and ASAP1 inh -6.9.
`C[C@H](CO)N1C[C@H](C)[C@@H](CN(C)C(=O)C2CCCCC2)Oc2cc(C#C[C@@H](C)O)ccc2S1(=O)=O` gave FGF22 binding 0.1.
`COc1ccc(CCC(=O)OCc2csc(CC(=O)Nc3ccc(C)cc3)n2)cc1OC` gave ARFGAP1 inhibitor 2.9, FGF22 binding -0.1, Efflux pump mplx 0.9*, Rtt109 HAT inh -3.0 and ASAP1 inh 3.7.
`Cc1cccc(C)c1NC(=O)C1(NC(=O)C2CCC(=O)N2)CCCCC1` (configuration not stated) gave ARFGAP1 inhibitor 4.9, Efflux pump mplx -0.1, Rtt109 HAT inh -22.2 and ASAP1 inh -7.4.
Screening Cc1ccccc1-n1ncc2c(SCC(=O)N3c4ccccc4CC3C)ncnc21 (configuration not stated) returned ARFGAP1 inhibitor 13.6, FGF22 binding 0.2, Efflux pump mplx -0.1, Rtt109 HAT inh 6.2 and ASAP1 inh 5.5.
Screening COC(=O)C1=C(C)NC(C)=C(C(=O)OC)C1c1ccco1 returned ARFGAP1 inhibitor 0.1, FGF22 binding 0.0, Efflux pump mplx -0.2, Rtt109 HAT inh 8.0 and ASAP1 inh -24.0.
Screening O=C(NCc1ccco1)c1ccc(S(=O)(=O)N2CCCCC2)cc1 returned ARFGAP1 inhibitor -4.4, FGF22 binding 43.6*, Efflux pump mplx -0.1, Rtt109 HAT inh -9.0 and ASAP1 inh 7.3.
Cc1ccc(S(=O)(=O)N2CCCCC2)cc1NC(=O)COC(=O)Cc1cccc2ccccc12 was read as ARFGAP1 inhibitor -1.7, Efflux pump mplx 0.1, Rtt109 HAT inh -7.2 and ASAP1 inh 5.5.
CC1=NNC(=O)C1CCC(=O)N/N=C(/C)c1ccc([N+](=O)[O-])cc1 (configuration not stated) was read as ARFGAP1 inhibitor 0.1, FGF22 binding 43.0*, Efflux pump mplx -0.1 and ASAP1 inh 4.1.
For O=C(COc1cccc2cccnc12)NCC(F)(F)F the results were ARFGAP1 inhibitor -3.6, Efflux pump mplx -0.1, Rtt109 HAT inh -1.6 and ASAP1 inh -22.9.
For CC1(C)C2CCC1(CS(=O)(=O)N1CCC(C(N)=O)CC1)C(=O)C2 (configuration not stated) the results were ARFGAP1 inhibitor 3.4, FGF22 binding -0.2, Efflux pump mplx 0.2, Rtt109 HAT inh -2.3 and ASAP1 inh 2.6.
